From article PMC7880169 (Medicinal chemistry research : an international journal for …, 2020)
Read-outs that look alike come from different tables or passages of the source.

Tests used:
[1] = In vitro microsomal stability in RLMs; type: in vitro ADME, rat; settings: for microsomal CLint at 1 μM: rat, rat liver microsomes, pH 7.4
Method in brief: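 Test compound at 1 μM (spiked from 200 μM stock) in 50 mM phosphate buffer pH 7.4 with 1 mg protein/mL rat liver microsomes and 3 mM MgCl2. Mixture pre-incubated 5 min at 37 ± 0.5 °C, then started with NADPH (1 mM final) and shaken for 30 min. Aliquots taken at 0, 5, 10, 15, 20 and 30 min, quenched in ice-cold acetonitrile with internal standard, filtered and analysed by LC-MS/MS. Controls: verapamil (positive) and no-NADPH mixture (negative).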

σ1R [2] = biological target: T1, σ1R (Cavia porcellus, UniProt Q60492); test: σ1R radioligand binding with [3H]; design: species or system guinea pig; settings: for Ki σ2R /Ki σ1R: selectivity ratio σ2R over σ1R
Method in brief: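 Membranes from frozen whole guinea pig brain. Each tube held 3 nmol/L [3H](+)-pentazocine (28 Ci/mmol) and 8.0 mg tissue.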

[3] = Metabolic soft spot identification of 12 in RLMs; type: in vitro ADME, rat; settings: RLMs with NADPH
Method in brief: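 Test compound at 10 μM in 50 mM phosphate buffer pH 7.4 with 1 mg protein/mL rat liver microsomes, pre-incubated 5 min at 37 ± 0.5 °C with shaking. Reaction started with NADPH (1 mM final). Samples taken at 0 min (control) and 10 min, mixed with an equal volume of ice-cold acetonitrile, vortexed 2 min and centrifuged at 10,000 g for 5 min. Supernatant analysed by LC-HRMS on a QToF.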

σ2R = settings: read-out: Ki (nM ± SEM) σ2R; ref Yous et al. 2005; cited from earlier work
σ1R [4] = biological target: T1, σ1R; settings: selectivity ratio; ref Yous et al. 2005; cited from earlier work

T1 sequence (Q60492 whole entry): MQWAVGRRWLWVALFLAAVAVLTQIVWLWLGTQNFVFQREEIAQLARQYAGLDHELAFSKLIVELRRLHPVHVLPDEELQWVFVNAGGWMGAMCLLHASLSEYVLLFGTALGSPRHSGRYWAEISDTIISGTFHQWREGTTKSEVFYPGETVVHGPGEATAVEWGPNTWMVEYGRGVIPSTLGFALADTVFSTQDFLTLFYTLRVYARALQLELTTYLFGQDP

| SMILES | microsomal CLint at 1 μM [1] | Ki (σ1R [2]) | Ki σ2R /Ki σ1R (σ1R [2]) | remaining unmodified at the end of 10 min incubation [3] | t1/2 (in vitro hepatic microsomal half-life) ([1]; RLMs 1 mg protein/mL, 1 μM compound, NADPH, 37 °C) | Ki (σ2R) | Ki σ2R /Ki σ1R (σ1R [4]) |
| --- | --- | --- | --- | --- | --- | --- | --- |
| O=c1sc2ccccc2n1CCNC12CC3CC(CC(C3)C1)C2 [Compound 7, 3-{2-[(Adamantan-1-yl)amino]ethyl}benzo[d]thiazol-2(3H)-one] | 460 µL/min/mg | 0.131 ± 0.00994 µM | 0.5 | – | – | – | – |
| CCC(=O)c1ccc2c(c1)sc(=O)n2CCNC12CC3CC(CC(C3)C1)C2 [Compound 8, 3-{2-[(Adamantan-1-yl)amino]ethyl}−6-propionylbenzo[d]thiazol-2(3H)-one] | 160 µL/min/mg | 0.0112 ± 0.00126 µM | 6.3 | – | – | – | – |
| CN(CCn1c(=O)sc2ccccc21)C12CC3CC(CC(C3)C1)C2 [Compound 10, 3-{2-[(Adamantan-1-yl)(methyl)amino]ethyl}benzo[d]thiazol-2(3H)-one] | 650 µL/min/mg | 0.0129 ± 0.0018 µM | 6.6 | – | – | – | – |
| CCCc1ccc2c(c1)sc(=O)n2CCN1CCCCCC1 [SN56, 3-[2-(azepan-1-yl)ethyl]-6-propylbenzo[d]thiazol-2(3H)-one, reference compound] | 710 µL/min/mg | – | – | – | 58.8 s | > 1000 nM | >1000 |

More lines, main results first:

| microsomal CLint at 1 μM [1] | Ki (σ1R [2]) | Ki σ2R /Ki σ1R (σ1R [2]) | remaining unmodified at the end of 10 min incubation [3] | t1/2 (in vitro hepatic microsomal half-life) ([1]; RLMs 1 mg protein/mL, 1 μM compound, NADPH, 37 °C) | SMILES | Ki (σ2R) | Ki σ2R /Ki σ1R (σ1R [4]) |
| --- | --- | --- | --- | --- | --- | --- | --- |
| 280 µL/min/mg | 0.0112 ± 0.00068 µM | 6.2 | – | – | CCCc1ccc2c(c1)sc(=O)n2CCNC12CC3CC(CC(C3)C1)C2 [Compound 9, 3-{2-[(Adamantan-1-yl)amino]ethyl}−6-propylbenzo[d]thiazol-2(3H)-one] | – | – |
| 560 µL/min/mg | 0.0129 ± 0.00184 µM | 8.7 | – | – | CCC(=O)c1ccc2c(c1)sc(=O)n2CCN(C)C12CC3CC(CC(C3)C1)C2 [Compound 11, 3-{2-[(Adamantan-1-yl)(methyl)amino]ethyl}−6-propionylbenzo[d]thiazol-2(3H)-one] | – | – |
| 370 µL/min/mg | 0.0072 ± 0.00088 µM | 61 | ca. 6% | – | CCCc1ccc2c(c1)sc(=O)n2CCN(C)C12CC3CC(CC(C3)C1)C2 [Compound 12, 3-{2-[(Adamantan-1-yl)(methyl)amino]ethyl}−6-propylbenzo[d]thiazol-2(3H)-one] | – | – |
